ChEMBL document CHEMBL1152689, “Synthesis, tautomerism, and antimicrobial, anti-HCV, anti-SSPE, antioxidant, and antitumor activities of arylazobenzosuberones” (Bioorg Med Chem, 2009)
Converted amounts (≈) assume the structure as drawn. The source made the active and inactive calls. The rule behind the calls is not given here.

How the values were obtained:
Measles morbillivirus = test: Antiviral activity against Measles virus infected in intracranially dosed hamster assessed as inhibition of subacute sclerosing panencephalitis; assay type: functional
How it was run: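 Hamsters under ether anesthesia injected intracranially, into the subarachnoid space at 2 mm depth, at 5, 10 and 20 mg/kg/day for 10 days. Four animals per group sacrificed on days 1–20. Brains homogenized in PBS and centrifuged, supernatant deproteinized with ethanol, then MIC in brain tissue determined by HPLC and bioassay.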

Staphylococcus aureus [1] = test: Antimicrobial activity against Staphylococcus aureus at 5 ug/mL by agar diffusion method; assay type: functional; conditions: read-out: IZ
Pseudomonas aeruginosa [2] = test: Antimicrobial activity against Pseudomonas aeruginosa at 2.5 ug/mL by agar diffusion method; assay type: functional; conditions: read-out: IZ
[3] = tested on: Syncephalastrum racemosum; test: Antimicrobial activity against Syncephalastrum racemosum at 1.25 ug/mL by agar diffusion method; assay type: functional; conditions: read-out: IZ
Pseudomonas aeruginosa [4] = test: Antimicrobial activity against Pseudomonas aeruginosa at 1.25 ug/mL by agar diffusion method; assay type: functional; conditions: read-out: IZ
Candida albicans [5] = test: Antimicrobial activity against Candida albicans at 1.25 ug/mL by agar diffusion method; assay type: functional; conditions: read-out: IZ
Aspergillus fumigatus [6] = test: Antimicrobial activity against Aspergillus fumigatus at 2.5 ug/mL by agar diffusion method; assay type: functional; conditions: read-out: IZ
Staphylococcus aureus [7] = test: Antimicrobial activity against Staphylococcus aureus at 2.5 ug/mL by agar diffusion method; assay type: functional; conditions: read-out: IZ
Bacillus subtilis [8] = test: Antimicrobial activity against Bacillus subtilis at 5 ug/mL by agar diffusion method; assay type: functional; conditions: read-out: IZ
Escherichia coli [9] = test: Antimicrobial activity against Escherichia coli at 1.25 ug/mL by agar diffusion method; assay type: functional; conditions: read-out: IZ
[10] = tested on: Radical scavenging activity; test: Antioxidant activity assessed as DPPH free radical scavenging activity by measuring reduction in DPPH absorbance by ELISA relative to untreated control; assay type: functional; design: concentration or dose not given beside the values
How it was run: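 Test compounds dissolved in DMSO, ascorbic acid standard in water, both serially diluted. 10 µl sample added to 90 µl of 100 µM DPPH in methanol and kept in the dark at 37 °C for 30 min. Absorbance read at 515 nm. Blank is DMSO plus DPPH. % reduction = (A_B − A_A)/A_B × 100. Run in triplicate.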

Candida albicans [11] = test: Antimicrobial activity against Candida albicans at 2.5 ug/mL by agar diffusion method; assay type: functional; conditions: read-out: IZ
[12] = molecular target: DNA topoisomerase 2-alpha (Mus musculus) (UniProt Q01320); test: Inhibition of topoisomerase 2 from mouse P388 cells assessed as relaxation of pBR322 DNA by agarose gel electrophoresis relative to etoposide; assay type: cell-based
DNA topoisomerase 2-alpha (Mus musculus), sequence (Q01320 whole entry): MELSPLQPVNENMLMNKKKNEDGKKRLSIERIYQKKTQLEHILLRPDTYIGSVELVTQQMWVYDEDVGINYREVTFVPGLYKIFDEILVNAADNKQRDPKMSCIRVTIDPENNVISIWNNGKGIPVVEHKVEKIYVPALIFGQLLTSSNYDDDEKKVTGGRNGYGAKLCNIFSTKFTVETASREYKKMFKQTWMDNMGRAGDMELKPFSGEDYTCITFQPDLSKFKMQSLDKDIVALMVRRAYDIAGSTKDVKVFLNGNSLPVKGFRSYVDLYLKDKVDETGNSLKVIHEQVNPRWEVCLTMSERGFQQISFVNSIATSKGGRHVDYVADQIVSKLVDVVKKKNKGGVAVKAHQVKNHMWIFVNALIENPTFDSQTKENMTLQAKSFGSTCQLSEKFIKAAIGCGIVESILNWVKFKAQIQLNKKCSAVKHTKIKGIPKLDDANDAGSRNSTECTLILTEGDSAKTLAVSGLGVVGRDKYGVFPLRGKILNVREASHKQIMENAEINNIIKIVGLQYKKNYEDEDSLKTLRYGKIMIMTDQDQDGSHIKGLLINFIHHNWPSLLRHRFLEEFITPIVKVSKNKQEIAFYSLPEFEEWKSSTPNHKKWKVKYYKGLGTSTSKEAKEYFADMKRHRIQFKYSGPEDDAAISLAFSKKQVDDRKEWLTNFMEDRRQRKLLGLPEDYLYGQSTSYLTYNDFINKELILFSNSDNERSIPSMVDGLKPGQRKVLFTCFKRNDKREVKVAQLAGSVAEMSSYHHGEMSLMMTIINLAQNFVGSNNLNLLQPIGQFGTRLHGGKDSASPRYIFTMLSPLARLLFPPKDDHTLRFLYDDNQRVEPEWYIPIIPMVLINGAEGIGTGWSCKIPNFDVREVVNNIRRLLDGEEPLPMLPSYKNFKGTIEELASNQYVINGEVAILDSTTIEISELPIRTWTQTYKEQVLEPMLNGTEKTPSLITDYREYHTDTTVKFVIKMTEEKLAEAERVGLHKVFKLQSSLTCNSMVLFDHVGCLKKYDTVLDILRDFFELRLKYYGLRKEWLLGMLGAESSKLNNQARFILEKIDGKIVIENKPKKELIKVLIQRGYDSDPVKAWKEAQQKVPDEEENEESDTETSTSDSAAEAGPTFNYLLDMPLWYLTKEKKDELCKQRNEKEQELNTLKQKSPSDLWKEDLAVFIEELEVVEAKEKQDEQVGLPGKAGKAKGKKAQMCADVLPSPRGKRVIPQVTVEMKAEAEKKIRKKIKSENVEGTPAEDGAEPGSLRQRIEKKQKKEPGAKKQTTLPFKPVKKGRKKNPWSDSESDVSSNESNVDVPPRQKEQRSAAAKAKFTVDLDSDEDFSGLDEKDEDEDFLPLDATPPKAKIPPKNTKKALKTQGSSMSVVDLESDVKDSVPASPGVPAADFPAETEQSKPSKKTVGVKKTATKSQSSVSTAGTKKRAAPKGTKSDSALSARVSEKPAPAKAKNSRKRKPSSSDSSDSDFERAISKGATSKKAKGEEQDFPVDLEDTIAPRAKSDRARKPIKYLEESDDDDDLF
How it was run: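 Topoisomerase II purified from P388 cells. One unit relaxes 0.125 µg supercoiled pBR322 DNA, incubated with or without inhibitor at 30 °C for 1 h in 50 mM Tris-HCl pH 8.0, 100 mM KCl, 10 mM MgCl2, 0.5 mM DTT, 1 mM ATP and 30 µg/ml BSA. Products run on 0.7% agarose in TBE, stained with ethidium bromide and imaged under UV.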

Hepatitis C virus = test: Antiviral activity against HCV by cell based replicon assay; assay type: functional, Hepacivirus hominis
How it was run: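 HCV replicon cells plated at 1×10^4 per well. Next day incubated at 37 °C with serially diluted compound in DMEM with 2% FBS and 0.5% DMSO. HCV RNA copy number measured by quantitative RT-PCR on total cellular RNA. Each point is the average of five replicates. Cytotoxicity measured by MTS in parallel.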

Aspergillus fumigatus [13] = test: Antimicrobial activity against Aspergillus fumigatus at 5 ug/mL by agar diffusion method; assay type: functional; conditions: read-out: IZ
Penicillium italicum [14] = test: Antimicrobial activity against Penicillium italicum at 5 ug/mL by agar diffusion method; assay type: functional; conditions: read-out: IZ
Penicillium italicum [15] = test: Antimicrobial activity against Penicillium italicum at 1.25 ug/mL by agar diffusion method; assay type: functional; conditions: read-out: IZ
[16] = tested on: Syncephalastrum racemosum; test: Antimicrobial activity against Syncephalastrum racemosum at 2.5 ug/mL by agar diffusion method; assay type: functional; conditions: read-out: IZ
[17] = molecular target: T1, DNA topoisomerase 1 (Homo sapiens) (UniProt P11387); test: Inhibition of topoisomerase 1 relative to etoposide
T1 sequence (whole entry): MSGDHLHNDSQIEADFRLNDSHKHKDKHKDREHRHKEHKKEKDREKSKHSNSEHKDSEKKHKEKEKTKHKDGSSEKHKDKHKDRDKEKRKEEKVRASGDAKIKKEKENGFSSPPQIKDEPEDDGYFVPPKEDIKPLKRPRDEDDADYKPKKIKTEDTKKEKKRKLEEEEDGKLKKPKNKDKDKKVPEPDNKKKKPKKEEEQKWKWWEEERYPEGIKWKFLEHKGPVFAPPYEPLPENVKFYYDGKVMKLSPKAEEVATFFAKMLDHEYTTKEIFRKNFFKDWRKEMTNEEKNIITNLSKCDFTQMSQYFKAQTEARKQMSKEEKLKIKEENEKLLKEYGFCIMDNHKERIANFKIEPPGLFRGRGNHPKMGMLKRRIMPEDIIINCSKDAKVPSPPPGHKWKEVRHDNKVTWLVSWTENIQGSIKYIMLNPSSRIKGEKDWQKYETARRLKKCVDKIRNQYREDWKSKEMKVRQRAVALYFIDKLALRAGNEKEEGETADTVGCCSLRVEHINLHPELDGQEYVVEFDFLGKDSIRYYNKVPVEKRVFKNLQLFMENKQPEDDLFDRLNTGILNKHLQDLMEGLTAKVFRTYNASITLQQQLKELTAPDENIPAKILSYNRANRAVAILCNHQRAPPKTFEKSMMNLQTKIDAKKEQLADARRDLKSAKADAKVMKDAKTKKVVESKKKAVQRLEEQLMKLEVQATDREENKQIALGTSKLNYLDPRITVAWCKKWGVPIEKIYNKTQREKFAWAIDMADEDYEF

Aspergillus fumigatus [18] = test: Antimicrobial activity against Aspergillus fumigatus at 1.25 ug/mL by agar diffusion method; assay type: functional; conditions: read-out: IZ
Penicillium italicum [19] = test: Antimicrobial activity against Penicillium italicum at 2.5 ug/mL by agar diffusion method; assay type: functional; conditions: read-out: IZ
Pseudomonas aeruginosa [20] = test: Antimicrobial activity against Pseudomonas aeruginosa at 5 ug/mL by agar diffusion method; assay type: functional; conditions: read-out: IZ
Escherichia coli [21] = test: Antimicrobial activity against Escherichia coli at 2.5 ug/mL by agar diffusion method; assay type: functional; conditions: read-out: IZ
Bacillus subtilis [22] = test: Antimicrobial activity against Bacillus subtilis at 1.25 ug/mL by agar diffusion method; assay type: functional; conditions: read-out: IZ
Candida albicans [23] = test: Antimicrobial activity against Candida albicans at 5 ug/mL by agar diffusion method; assay type: functional; conditions: read-out: IZ
MC-38 = test: Antitumor activity against mouse Colon 38 cells implanted in iv dosed C57BL/6 mouse administered as single dose; assay type: functional, organism-based
How it was run: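 Female C57BL/6 mice, 6 weeks old, given about 30 mg Colon 38 tumor tissue s.c. in the flank. Randomized into groups of n = 5 when tumors reached about 300 mm3 (day 1). Compound in 5% glucose given as a single iv tail-vein dose on day 1; controls received 5% glucose. Tumor volume = (length × width²)/2 and body weight tracked.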

Staphylococcus aureus [24] = test: Antimicrobial activity against Staphylococcus aureus at 1.25 ug/mL by agar diffusion method; assay type: functional; conditions: read-out: IZ
[25] = tested on: Syncephalastrum racemosum; test: Antimicrobial activity against Syncephalastrum racemosum at 5 ug/mL by agar diffusion method; assay type: functional; conditions: read-out: IZ
Bacillus subtilis [26] = test: Antimicrobial activity against Bacillus subtilis at 2.5 ug/mL by agar diffusion method; assay type: functional; conditions: read-out: IZ
Escherichia coli [27] = test: Antimicrobial activity against Escherichia coli at 5 ug/mL by agar diffusion method; assay type: functional; conditions: read-out: IZ
[28] = Antioxidant activity assessed as inhibition of peroxynitrite-mediated 3-nitrotyrosine formation by HPLC; assay type: functional
How it was run: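 Tyrosine and peroxynitrite, each 100 µM, reacted with compound at 0–300 µM in 100 mM phosphate buffer pH 7.4 at 37 °C for 15 min. Peroxynitrite made from acidified H2O2 plus KNO2, quenched with NaOH, and kept on ice no longer than 30 min before use.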

Structure (SMILES) | MIC (Measles morbillivirus) [µg/mL] | zone of inhibition at 5 µg/mL (Staphylococcus aureus [1]) [mm] | zone of inhibition at 2.5 µg/mL (Pseudomonas aeruginosa [2]) [mm] | zone of inhibition at 1.25 µg/mL [3] [mm] | zone of inhibition at 1.25 µg/mL (Pseudomonas aeruginosa [4]) [mm] | zone of inhibition at 1.25 µg/mL (Candida albicans [5]) [mm] | zone of inhibition at 2.5 µg/mL (Aspergillus fumigatus [6]) [mm] | zone of inhibition at 2.5 µg/mL (Staphylococcus aureus [7]) [mm] | zone of inhibition at 5 µg/mL (Bacillus subtilis [8]) [mm] | zone of inhibition at 1.25 µg/mL (Escherichia coli [9]) [mm] | Activity [10] [%] | zone of inhibition at 2.5 µg/mL (Candida albicans [11]) [mm] | Ratio [12] | MIC (Hepatitis C virus) [µg/mL] | zone of inhibition at 5 µg/mL (Aspergillus fumigatus [13]) [mm] | zone of inhibition at 5 µg/mL (Penicillium italicum [14]) [mm] | zone of inhibition at 1.25 µg/mL (Penicillium italicum [15]) [mm] | zone of inhibition at 2.5 µg/mL [16] [mm] | Ratio [17] | zone of inhibition at 1.25 µg/mL (Aspergillus fumigatus [18]) [mm] | further results
O=C1/C(=N/Nc2cccc([N+](=O)[O-])c2)CCCc2ccccc21 | 6.11 (≈ 19.8 µM) | 10 | 0 | 9 | 0 | 5 | 11 | 6 | 19 | 0 | 81.1 | 8 | 4.53 | 1.04 (≈ 3.37 µM) | 20 | 0 | 0 | 12 | 4.5 | 8 | zone of inhibition at 2.5 µg/mL (Penicillium italicum [19]): 0 mm; zone of inhibition at 5 µg/mL (Pseudomonas aeruginosa [20]): 0 mm; zone of inhibition at 2.5 µg/mL (Escherichia coli [21]): 5 mm; zone of inhibition at 1.25 µg/mL (Bacillus subtilis [22]): 8 mm; zone of inhibition at 5 µg/mL (Candida albicans [23]): 15 mm; Activity (MC-38): Active; zone of inhibition at 1.25 µg/mL (Staphylococcus aureus [24]): 0 mm; zone of inhibition at 5 µg/mL [25]: 19 mm; zone of inhibition at 2.5 µg/mL (Bacillus subtilis [26]): 13 mm; zone of inhibition at 5 µg/mL (Escherichia coli [27]): 12 mm; IC50 [28]: 56 µM
O=C1/C(=N/Nc2ccc([N+](=O)[O-])cc2)CCCc2ccccc21 | 6.08 (≈ 19.7 µM) | 9 | 0 | 4 | 0 | 0 | 8 | 3 | 14 | 0 | 82 | 6 | 4.6 | 1.03 (≈ 3.34 µM) | 18 | 0 | 0 | 9 | 4.4 | 5 | zone of inhibition at 2.5 µg/mL (Penicillium italicum [19]): 0 mm; zone of inhibition at 5 µg/mL (Pseudomonas aeruginosa [20]): 0 mm; zone of inhibition at 2.5 µg/mL (Escherichia coli [21]): 0 mm; zone of inhibition at 1.25 µg/mL (Bacillus subtilis [22]): 3 mm; zone of inhibition at 5 µg/mL (Candida albicans [23]): 12 mm; Activity (MC-38): Active; zone of inhibition at 1.25 µg/mL (Staphylococcus aureus [24]): 0 mm; zone of inhibition at 5 µg/mL [25]: 16 mm; zone of inhibition at 2.5 µg/mL (Bacillus subtilis [26]): 8 mm; zone of inhibition at 5 µg/mL (Escherichia coli [27]): 8 mm; IC50 [28]: 5.13 µM
